# Activity calls are given as the source filed them.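 Rule for the calls: active = IC50 at or below 20 µM; inactive = the rest.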
# Test system: Jurkat NF-kB luciferase, PMA/ionomycin, luminescence 16 h
# Experiment: inhibitors of PMA/ionomycin-driven NF-kB luciferase in Jurkat – cell-based, luminescence, counter-screen for B-cell antigen receptor NF-kB inhibitors, SAR follow-up (AID 504516)
# Summary of the method: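 Detection: SteadyGlo luminescence | System: Jurkat NF-kB luciferase reporter cells | Quantity: 8000 reporter cells per well | Doses: Test compounds in dose-response series | Timing: 1 h compound pre-incubation, 16 h agonist exposure, 37 °C | Control set: DMSO-only and no-agonist wells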
row,Structure (SMILES),IC50
1,COc1ccc(-c2nc(CSCC(=O)NC3CC3)c(C)o2)cc1,> 79 µM (inactive)
2,Cc1oc(-c2ccc(C(F)(F)F)cc2)nc1CSCC(=O)NC1CC1,> 79 µM (inactive)
3,CCNC(=O)CCc1nc(-c2cccc(C)c2)no1,> 79 µM (inactive)
4,CCOc1ccc(-c2nc(CSCC(=O)NC)c(C)o2)cc1,> 79 µM (inactive)
5,CCOc1ccc(-c2noc(CCC(=O)O)n2)cc1,9.25 µM
6,COc1ccc(C(=O)Nc2ccc3[nH]c(-c4cccc(OC)c4)cc(=O)c3c2)cc1,> 79 µM (inactive)
7,CC(C)Nc1ccc(C(CC(=O)O)NC(=O)c2ccccc2)cc1[N+](=O)[O-] (stereo not drawn),> 79 µM (inactive)
8,CNC(=O)CCc1nc(-c2ccccc2)no1,> 79 µM (inactive)
9,CCCCOc1ccc(-c2nc(CSCC(=O)NC3CC3)c(C)o2)cc1,> 79 µM (inactive)
10,CCOc1ccc(-c2nc(CSCC(=O)N3CCOCC3)c(C)o2)cc1,> 79 µM (inactive)
11,CCNC(=O)CCc1nc(-c2cccc(F)c2)no1,> 79 µM (inactive)
12,COc1cccc(-c2cc(=O)c3cc(NC(=O)c4ccccc4)ccc3[nH]2)c1,> 79 µM (inactive)
13,CCOc1ccc(-c2nc(CSCC(=O)NCC3CC3)c(C)o2)cc1,20.9 µM (inactive)
14,CCOc1ccc(-c2nc(CSCC(=O)NC(C)(C)C)c(C)o2)cc1,10.8 µM
15,CCOC(=O)CC(NC(=O)c1ccc(Br)cc1)c1ccc(F)c([N+](=O)[O-])c1 (stereo not drawn),42.7 µM (inactive)
16,CCNC(=O)CCc1nc(-c2ccc(OCC)cc2)no1,> 79 µM (inactive)
17,CCCCc1ccc(-c2noc(CCC(=O)NC)n2)cc1,> 79 µM (inactive)
18,Cc1ccc(-c2nc(CSCC(=O)NCc3ccco3)c(C)o2)cc1,> 79 µM (inactive)
19,CC(C)(C)c1ccc(-c2noc(CCC(=O)NC3CC3)n2)cc1,58.7 µM (inactive)
20,CCOc1ccc(-c2nc(CSCC(=O)NCc3ccco3)c(C)o2)cc1,25.4 µM (inactive)
21,CCCCc1ccc(-c2noc(CCC(=O)NC(C)(C)C)n2)cc1,1.62 µM
22,CC(C)(C)NC(=O)CCc1nc(-c2ccccc2)no1,> 79 µM (inactive)
23,CCOc1ccc(-c2nc(CSCC(N)=O)c(C)o2)cc1,> 79 µM (inactive)
24,CCCOc1ccc(-c2nc(CSCC(=O)O)c(C)o2)cc1,< 0.15 µM
25,Cc1oc(-c2ccccc2)nc1CSCC(=O)NC1CC1,> 79 µM (inactive)
26,Cc1oc(-c2ccc(C(F)(F)F)cc2)nc1CSCC(=O)O,0.52 µM

row,Structure (SMILES),IC50
1,CCNC(=O)CCc1nc(-c2ccccc2Cl)no1,> 79 µM (inactive)
2,CCNC(=O)CCc1nc(-c2ccc(C(C)C)cc2)no1,> 79 µM (inactive)
3,CCc1ccc(-c2noc(CCC(=O)NC(C)(C)C)n2)cc1,> 79 µM (inactive)
4,C#CCNC(=O)CSCc1nc(-c2ccc(OCC)cc2)oc1C,> 79 µM (inactive)
5,CCOc1ccc(-c2nc(CSCC(=O)NC3CCC3)c(C)o2)cc1,26.4 µM (inactive)
6,Cc1oc(-c2ccccc2)nc1CSCC(=O)NCc1ccco1,> 79 µM (inactive)
7,CCC(C)NC(=O)CCc1nc(-c2ccc(C(C)C)cc2)no1 (stereo not drawn),> 79 µM (inactive)
8,CCC(C)NC(=O)CCc1nc(-c2ccccc2)no1 (stereo not drawn),> 79 µM (inactive)
9,Cc1ccc(-c2nc(CSCC(=O)NC3CC3)c(C)o2)cc1,> 79 µM (inactive)
10,CCCOc1ccc(-c2nc(CSCC(=O)NC3CC3)c(C)o2)cc1,> 79 µM (inactive)
11,CCc1ccc(-c2noc(CCC(=O)NC)n2)cc1,> 79 µM (inactive)
12,CCNC(=O)CCc1nc(-c2c(Cl)cccc2Cl)no1,> 79 µM (inactive)
13,CCOc1ccc(-c2nc(CSCC(=O)N(C)C)c(C)o2)cc1,> 79 µM (inactive)
14,CCc1ccc(-c2nc(CSCC(=O)NC3CC3)c(-c3ccccc3)o2)cc1,72.8 µM (inactive)
15,CNC(=O)CCc1nc(-c2ccc(C(C)C)cc2)no1,> 79 µM (inactive)
16,CCc1ccc(-c2noc(CCC(=O)NC3CC3)n2)cc1,> 79 µM (inactive)
17,CCCCc1ccc(-c2noc(CCC(=O)NCC)n2)cc1,> 79 µM (inactive)
18,CCc1ccc(-c2nc(CSCC(=O)NCc3ccco3)c(C)o2)cc1,> 79 µM (inactive)
19,CCN(CC)C(=O)CCc1nc(-c2ccc(C(C)(C)C)cc2)no1,16.4 µM
20,CN(C)C(=O)CCc1nc(-c2ccc(C(C)(C)C)cc2)no1,71.3 µM (inactive)
21,CC(C)(C)c1ccc(-c2noc(CCC(=O)NC3CCC3)n2)cc1,0.94 µM
22,CCNC(=O)CCc1nc(-c2cccc(OC)c2)no1,> 79 µM (inactive)
23,CNC(=O)CCc1nc(-c2ccc(C(C)(C)C)cc2)no1,> 79 µM (inactive)
24,CCCCc1ccc(-c2noc(CCC(=O)NC(C)CC)n2)cc1 (stereo not drawn),0.41 µM
25,CCCOc1ccc(-c2nc(CSCC(=O)NCc3ccco3)c(C)o2)cc1,> 79 µM (inactive)
26,CCNC(=O)CCc1nc(-c2ccc(CC)cc2)no1,> 79 µM (inactive)

row,Structure (SMILES),IC50
1,Cc1oc(-c2ccc(OC(F)(F)F)cc2)nc1CSCC(=O)NC1CC1,> 79 µM (inactive)
2,CC(C)c1ccc(-c2noc(CCC(=O)NC3CC3)n2)cc1,> 79 µM (inactive)
3,CCC(C)NC(=O)CCc1nc(-c2ccc(C(C)(C)C)cc2)no1 (stereo not drawn),> 79 µM (inactive)
4,CCNC(=O)CCc1nc(-c2ccccc2C)no1,> 79 µM (inactive)
5,Cc1oc(-c2ccc(OC(F)(F)F)cc2)nc1CSCC(=O)O,0.22 µM
6,CCOc1ccc(-c2nc(CSCC(=O)O)c(C)o2)cc1,< 0.15 µM
7,CC(C)c1ccc(-c2noc(CCC(=O)NC(C)(C)C)n2)cc1,15.2 µM
8,CCNC(=O)CCc1nc(-c2ccccc2)no1,> 79 µM (inactive)
9,CCc1ccc(-c2noc(CCC(=O)NC(C)CC)n2)cc1 (stereo not drawn),> 79 µM (inactive)
10,CCOc1ccc(-c2nc(CSCC(=O)NC3CC3)c(C)o2)cc1,> 79 µM (inactive)
11,CC(C)(C)c1ccc(-c2noc(CCC(=O)O)n2)cc1,0.2 µM
12,CCCCOc1ccc(-c2nc(CSCC(=O)O)c(C)o2)cc1,< 0.15 µM
13,CCOc1ccccc1-c1nc(CSCC(=O)NC2CC2)c(C)o1,> 79 µM (inactive)
14,CC(C)(C)c1ccc(-c2noc(CCC(N)=O)n2)cc1,0.19 µM
15,O=C(O)CCc1nc(-c2ccccc2)no1,> 79 µM (inactive)
16,COc1ccc(-c2nc(CSCC(=O)NCc3ccco3)c(C)o2)cc1,> 79 µM (inactive)
17,O=C(CCc1nc(-c2ccccc2)no1)NC1CC1,> 79 µM (inactive)
18,CCOc1ccccc1-c1nc(CSCC(=O)O)c(C)o1,> 79 µM (inactive)
19,CCCCOc1ccc(-c2nc(CSCC(=O)NCc3ccco3)c(C)o2)cc1,> 79 µM (inactive)
20,COC(=O)CCc1nc(-c2ccc(C(C)(C)C)cc2)no1,< 0.16 µM
21,CCCCc1ccc(-c2noc(CCC(=O)NC3CC3)n2)cc1,1.25 µM
22,CCc1ccc(-c2nc(CSCC(=O)NC3CC3)c(C)o2)cc1,> 79 µM (inactive)
23,CCNC(=O)CCc1nc(-c2ccc(C(C)(C)C)cc2)no1,> 79 µM (inactive)
24,CCOc1ccc(-c2nc(CSCC(=O)NC3CC3)c(-c3ccccc3)o2)cc1,54.6 µM (inactive)
25,COc1cccc(-c2cc(=O)c3cc(NC(=O)c4ccc(N(C)C)cc4)ccc3[nH]2)c1,> 79 µM (inactive)
26,CCOc1cccc(-c2nc(CSCC(=O)NC3CC3)c(C)o2)c1,> 79 µM (inactive)

# From PubChem BioAssay AID504516 (Sanford-Burnham Center for Chemical Genomics, 2011)
